Active and inactive are the calls of the source.
What was measured:
Canis familiaris [1] = assay: Antiarrhythmic property Heart rate (drug free) is compared to Lidocaine using doses (3 and 6 mg/kg).; format: functional, Canis lupus familiaris
Procedure, shortened: (§1)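 Mongrel dogs (~12–25 kg), 1–4 days after coronary occlusion leaving a surviving epicardial rim, anesthetized with sodium pentobarbital (~30 mg/kg). 12-lead ECG monitored throughout. Agent given iv at 3 and 6 mg/kg. Parameters recorded before (drug free) and after dosing. Programmed electrical stimulation tested SVT inducibility (≥250 beats/min, ≥30 s) at baseline, ~2–5 min after each dose, and at 30 min.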

Canis familiaris [2] = assay: Antiarrhythmic property Heart rate (post drug) is compared to Lidocaine using doses(3 and 6 mg/kg). system.; format: functional, Canis lupus familiaris; procedure, shortened: as §1
Canis familiaris [3] = assay: Antiarrhythmic property Mean blood pressure (drug free) is compared to Lidocaine using doses(3 and 6 mg/kg).; format: functional, Canis lupus familiaris; procedure, shortened: as §1
Canis familiaris [4] = assay: Antiarrhythmic property Mean blood pressure(post drug) is compared to Lidocaine using doses(3 and 6 mg/kg); format: functional, Canis lupus familiaris; procedure, shortened: as §1
Canis familiaris [5] = assay: Antiarrhythmic properties are compared to lidocaine(2) using doses(3 and 6 mg/kg) measures His-Purkinje conduction time(drug free); format: functional, Canis lupus familiaris, His-Purkinje system; procedure, shortened: as §1
Canis familiaris [6] = assay: Antiarrhythmic property His-Purkinje conduction time(post drug) is compared to lidocaine(2) using doses(3 and 6 mg/kg); format: functional, Canis lupus familiaris, His-Purkinje system
Procedure, shortened: (§2)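 Mongrel dogs (about 12–25 kg), 1–4 days after coronary occlusion infarction, under sodium pentobarbital (~30 mg/kg) with 12-lead ECG monitoring. Agents and lidocaine were given iv at 3 and 6 mg/kg. Programmed ventricular stimulation was applied at baseline, about 2–5 min after each dose, and at 30 min. SVT was defined as ≥250 beats/min lasting ≥30 s. Pre means drug-free; post means after dosing.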

Canis familiaris [7] = assay: Antiarrhythmic property Nonsustained ventricular tachycardia is compared to lidocaine(2) using doses(3 and 6 mg/kg); format: functional, Canis lupus familiaris, Heart; procedure, shortened: as §1
Canis familiaris [8] = assay: (§3) Antiarrhythmic property ventricular effective refractory period(drug free) is compared to lidocaine(2) using doses(3 and 6 mg/kg); format: functional, Canis lupus familiaris, Heart; procedure, shortened: as §1
Canis familiaris [9] = assay: Antiarrhythmic property A-V nodal conduction time(post drug) is compared to lidocaine(2) using doses(3 and 6 mg/kg); format: functional, Canis lupus familiaris, Heart; procedure, shortened: as §2
Canis familiaris [10] = assay: Antiarrhythmic property is compared to lidocaine(2) using doses(3 and 6 mg/kg). Time required for the ventricular myocardium to undergo depolarization and repolarization ((post drug); format: functional, Canis lupus familiaris; procedure, shortened: as §2
Canis familiaris [11] = assay: Antiarrhythmic property is compared to lidocaine(2) using doses(3 and 6 mg/kg). Time required for the ventricular myocardium to undergo depolarization and repolarization (drug free); format: functional, Canis lupus familiaris; procedure, shortened: as §2
Canis familiaris [12] = assay: Tested for antiarrhythmic property by measuring ability to decrease heart rate(drug free) is compared to Lidocaine using doses (3 and 6 mg/kg).; format: functional, Canis lupus familiaris; procedure, shortened: as §2
Canis familiaris [13] = assay: Tested for antiarrhythmic property by measuring ability to decrease heart rate(post drug) is compared to Lidocaine using doses(3 and 6 mg/kg).; format: functional, Canis lupus familiaris; procedure, shortened: as §2
Canis familiaris [14] = assay: Antiarrhythmic property A-V nodal conduction time(drug free) is compared to lidocaine(2) using doses(3 and 6 mg/kg); format: functional, Canis lupus familiaris, Heart; procedure, shortened: as §2
Canis familiaris [15] = assay: Tested for antiarrhythmic property by measuring ability to decrease Mean blood pressure (drug free) is compared to Lidocaine using doses(3 and 6 mg/kg).; format: functional, Canis lupus familiaris; procedure, shortened: as §2
Canis familiaris [16] = assay: Tested for antiarrhythmic property by measuring ability to decrease Mean blood pressure(post drug) is compared to Lidocaine using doses(3 and 6 mg/kg); format: functional, Canis lupus familiaris; procedure, shortened: as §2
Canis familiaris [17] = assay: as §3; format: functional, Canis lupus familiaris, Heart; procedure, shortened: as §2; remark: listed apart in the source
Canis familiaris [18] = assay: Antiarrhythmic property ventricular effective refractory period(post drug) is compared to lidocaine(2) using doses(3 and 6 mg/kg); format: functional, Canis lupus familiaris, Heart; procedure, shortened: as §2
Canis familiaris [19] = assay: Tested for antiarrhythmic property by measuring ability to decrease heart rate (drug free) is compared to Lidocaine using doses (3 and 6 mg/kg).; format: functional, Canis lupus familiaris; procedure, shortened: as §2
Canis familiaris [20] = assay: Tested for antiarrhythmic property by measuring ability to decrease heart rate (post drug) is compared to Lidocaine using doses (3 and 6 mg/kg); format: functional, Canis lupus familiaris; procedure, shortened: as §2
Canis familiaris [21] = assay: (§4) Antiarrhythmic property Nonsustained ventricular tachycardia is compared to lidocaine(2) using dose of (3 and 6 mg/kg); format: functional, Canis lupus familiaris, Heart; procedure, shortened: as §2
Canis familiaris [22] = assay: Antiarrhythmic property His-Purkinje conduction time(drug free) is compared to lidocaine(2) using doses(3 and 6 mg/kg) measures; format: functional, Canis lupus familiaris, His-Purkinje system; procedure, shortened: as §1
Canis familiaris [23] = assay: Antiarrhythmic property His-Purkinje conduction time(post drug) is compared to lidocaine(2) using doses(3 and 6 mg/kg) measures; format: functional, Canis lupus familiaris, His-Purkinje system; procedure, shortened: as §1
Canis familiaris [24] = assay: as §4; format: functional, Canis lupus familiaris, Heart; procedure, shortened: as §1; remark: listed apart in the source
Canis familiaris [25] = assay: Antiarrhythmic property His-Purkinje conduction time(drug free) is compared to lidocaine(2) using doses(3 and 6 mg/kg); format: functional, Canis lupus familiaris, His-Purkinje system; procedure, shortened: as §2
Canis familiaris [26] = assay: Antiarrhythmic property A-V nodal conduction time(post drug) is compared to lidocaine(2) using dose (3 and 6 mg/kg); No effect; format: functional, organism-based; set-up: dose 6 mg/kg; conditions: Canis lupus familiaris; Heart; procedure, shortened: as §1
Canis familiaris [27] = assay: Antiarrhythmic property compared to lidocaine(2) using doses(3 and 6 mg/kg). Time required for the ventricular myocardium to undergo depolarization and repolarization ((post drug); No effect; format: functional, organism-based; set-up: dose 6 mg/kg; conditions: Canis lupus familiaris; procedure, shortened: as §2
Canis familiaris [28] = assay: Antiarrhythmic property compared to lidocaine(2) using doses(3 and 6 mg/kg). Time required for the ventricular myocardium to undergo depolarization and repolarization (drug free); No effect; format: functional, organism-based; set-up: dose 6 mg/kg; conditions: Canis lupus familiaris; procedure, shortened: as §2
Canis familiaris [29] = assay: Antiarrhythmic property A-V nodal conduction time(drug free) is compared to lidocaine(2) using doses(3 and 6 mg/kg); No effect; format: functional, organism-based; set-up: dose 6 mg/kg; conditions: Canis lupus familiaris; Heart; procedure, shortened: as §1
Canis familiaris [30] = assay: Antiarrhythmic property His-Purkinje conduction time(post drug) is compared to lidocaine(2) using dose(3 and 6 mg/kg); No effect; format: functional, organism-based; set-up: dose 6 mg/kg; conditions: Canis lupus familiaris; His-Purkinje system; procedure, shortened: as §2
Canis familiaris [31] = assay: Antiarrhythmic property His-Purkinje conduction time(drug free) is compared to lidocaine(2) using doses(3 and 6 mg/kg); No effect; format: functional, organism-based; set-up: dose 6 mg/kg; conditions: Canis lupus familiaris; His-Purkinje system; procedure, shortened: as §2
Canis familiaris [32] = assay: Antiarrhythmic property ventricular effective refractory period(drug free) is compared to lidocaine(2) using doses(3 and 6 mg/kg); No effect; format: functional, organism-based; set-up: dose 6 mg/kg; conditions: Canis lupus familiaris; Heart; procedure, shortened: as §1
Canis familiaris [33] = assay: Antiarrhythmic property ventricular effective refractory period(post drug) is compared to lidocaine(2) using doses(3 and 6 mg/kg); No effect; format: functional, organism-based; set-up: dose 6 mg/kg; conditions: Canis lupus familiaris; Heart; procedure, shortened: as §1
Canis familiaris [34] = assay: Antiarrhythmic property A-V nodal conduction time(post drug) is compared to lidocaine(2) using dose (3 and 6 mg/kg); format: functional, Canis lupus familiaris, Heart; procedure, shortened: as §2
Canis familiaris [35] = assay: Antiarrhythmic properties are compared to lidocaine(2) using doses(3 and 6 mg/kg). Time required for the ventricular myocardium to undergo depolarization and repolarization ((post drug); No effect; format: functional, organism-based; set-up: dose 6 mg/kg; conditions: Canis lupus familiaris; procedure, shortened: as §2
Canis familiaris [36] = assay: Antiarrhythmic properties are compared to lidocaine(2) using doses(3 and 6 mg/kg). Time required for the ventricular myocardium to undergo depolarization and repolarization (drug free); No effect; format: functional, organism-based; set-up: dose 6 mg/kg; conditions: Canis lupus familiaris; procedure, shortened: as §2
Canis familiaris [37] = assay: Tested for antiarrhythmic property by measuring ability to decrease Mean blood pressure (post drug) is compared to Lidocaine using doses(3 and 6 mg/kg); format: functional, Canis lupus familiaris; procedure, shortened: as §2
Canis familiaris [38] = assay: Antiarrhythmic properties are compared to lidocaine(2) using doses(3 and 6 mg/kg) measures His-Purkinje conduction time(drug free); No effect; format: functional, organism-based; set-up: dose 6 mg/kg; conditions: Canis lupus familiaris; His-Purkinje system; procedure, shortened: as §2
Canis familiaris [39] = assay: Antiarrhythmic property His-Purkinje conduction time(post drug) is compared to lidocaine(2) using doses(3 and 6 mg/kg); No effect; format: functional, organism-based; set-up: dose 6 mg/kg; conditions: Canis lupus familiaris; His-Purkinje system; procedure, shortened: as §2

SMILES: c1ccc(CN2CC3CSCC(C3)C2)cc1
- HR (Canis familiaris [1]): 162 beats min-1
- HR (Canis familiaris [2]): 162 beats min-1
- MBP (Canis familiaris [3]): 98 mmHg
- MBP (Canis familiaris [4]): 120 mmHg
- HV interval (Canis familiaris [5]): 30 ms
- HV interval (Canis familiaris [6]): 40 ms
- NSVT (Canis familiaris [7]): 3 mg/kg
- VERP (Canis familiaris [7]): 163 ms
- VERP (Canis familiaris [8]): 142 ms

SMILES: CC(C)N1CC2CC(CN(C(=O)c3ccc([N+](=O)[O-])cc3)C2)C1.Cl
- AH interval (Canis familiaris [9]): 75 ms
- QT (Canis familiaris [10]): 260 ms
- QT (Canis familiaris [11]): 220 ms
- HR (Canis familiaris [12]): 130 beats min-1
- HR (Canis familiaris [13]): 100 beats min-1
- AH interval (Canis familiaris [14]): 60 ms
- MBP (Canis familiaris [15]): 95 mmHg
- MBP (Canis familiaris [16]): 75 mmHg
- NSVT (Canis familiaris [17]): 6 mg/kg
- VERP (Canis familiaris [17]): 160 ms
- VERP (Canis familiaris [18]): 230 ms

SMILES: CC(C)N1CC2CC(CN(C(=O)c3ccc(NS(C)(=O)=O)cc3)C2)C1
- HR (Canis familiaris [19]): 150 beats min-1
- HR (Canis familiaris [20]): 150 beats min-1
- MBP (Canis familiaris [15]): 70 mmHg
- MBP (Canis familiaris [16]): 50 mmHg
- NSVT (Canis familiaris [21]): 6 mg/kg

SMILES: Cl.c1ccc(CN2CC3CSCC(C3)C2)cc1
- HR (Canis familiaris [1]): 162 beats min-1
- HR (Canis familiaris [2]): 165 beats min-1
- MBP (Canis familiaris [3]): 99 mmHg
- MBP (Canis familiaris [4]): 105 mmHg
- HV interval (Canis familiaris [22]): 30 ms
- HV interval (Canis familiaris [23]): 35 ms
- NSVT (Canis familiaris [24]): 3 mg/kg

SMILES: CC(C)N1CC2CN(C(C)C)CC(C1)C21SCCS1
- AH interval (Canis familiaris [9]): 75 ms
- QT (Canis familiaris [10]): 270 ms
- QT (Canis familiaris [11]): 236 ms
- AH interval (Canis familiaris [14]): 56 ms
- HR (Canis familiaris [1]): 154 beats min-1
- HR (Canis familiaris [2]): 105 beats min-1
- MBP (Canis familiaris [3]): 61 mmHg
- MBP (Canis familiaris [4]): 76 mmHg
- HV interval (Canis familiaris [6]): 40 ms
- HV interval (Canis familiaris [25]): 30 ms
- VERP (Canis familiaris [8]): 140 ms
- VERP (Canis familiaris [21]): 180 ms

SMILES: c1ccc(CN2CC3CN(CC4CC4)CC(C2)C32SCCS2)cc1
- AH interval (Canis familiaris [26]): inactive
- QT (Canis familiaris [27]): inactive
- QT (Canis familiaris [28]): inactive
- AH interval (Canis familiaris [29]): inactive
- HR (Canis familiaris [1]): 148 beats min-1
- HR (Canis familiaris [2]): 148 beats min-1
- MBP (Canis familiaris [3]): 105 mmHg
- MBP (Canis familiaris [4]): 105 mmHg
- HV interval (Canis familiaris [30]): inactive
- HV interval (Canis familiaris [31]): inactive
- VERP (Canis familiaris [32]): inactive
- VERP (Canis familiaris [33]): inactive
- NSVT (Canis familiaris [24]): 3 mg/kg

SMILES: O=C(c1ccccc1)N1CC2CC(CN(CC3CC3)C2)C1
- AH interval (Canis familiaris [34]): 70 ms
- HR (Canis familiaris [19]): 120 beats min-1
- HR (Canis familiaris [13]): 111 beats min-1
- AH interval (Canis familiaris [14]): 65 ms
- QT interval (Canis familiaris [35]): inactive
- QT interval (Canis familiaris [36]): inactive
- MBP (Canis familiaris [15]): 92 mmHg
- MBP (Canis familiaris [37]): 83 mmHg
- HV interval (Canis familiaris [38]): inactive
- HV interval (Canis familiaris [39]): inactive
- VERP (Canis familiaris [17]): 170 ms
- VERP (Canis familiaris [21]): 190 ms

Reference: ChEMBL document CHEMBL1129356, “Novel 3,7-diheterabicyclo[3.3.1]nonanes that possess predominant class III antiarrhythmic activity in 1-4 day post infarction dog models: X-ray diffraction analysis of 3-[4-(1H-imidazol-1-yl)benzoyl]-7-isopropyl-3,7-diazabicyclo[3.3.1]nona ne dihydroperchlorate” (1996)
